Laboratory results reported in ChEMBL document CHEMBL1148778, “Synthesis and characterization of nonsteroidal glucocorticoid receptor modulators for multiple myeloma” (J Med Chem, 2007).

Assays:
Glucocorticoid receptor [1] = biological target: T1, Glucocorticoid receptor (Homo sapiens, UniProt P04150); experiment: Agonist activity at human GR expressed in CV1 cells by GRE activation assay; assay type: functional, cell-based, CV-1
T1 sequence (P04150 whole entry): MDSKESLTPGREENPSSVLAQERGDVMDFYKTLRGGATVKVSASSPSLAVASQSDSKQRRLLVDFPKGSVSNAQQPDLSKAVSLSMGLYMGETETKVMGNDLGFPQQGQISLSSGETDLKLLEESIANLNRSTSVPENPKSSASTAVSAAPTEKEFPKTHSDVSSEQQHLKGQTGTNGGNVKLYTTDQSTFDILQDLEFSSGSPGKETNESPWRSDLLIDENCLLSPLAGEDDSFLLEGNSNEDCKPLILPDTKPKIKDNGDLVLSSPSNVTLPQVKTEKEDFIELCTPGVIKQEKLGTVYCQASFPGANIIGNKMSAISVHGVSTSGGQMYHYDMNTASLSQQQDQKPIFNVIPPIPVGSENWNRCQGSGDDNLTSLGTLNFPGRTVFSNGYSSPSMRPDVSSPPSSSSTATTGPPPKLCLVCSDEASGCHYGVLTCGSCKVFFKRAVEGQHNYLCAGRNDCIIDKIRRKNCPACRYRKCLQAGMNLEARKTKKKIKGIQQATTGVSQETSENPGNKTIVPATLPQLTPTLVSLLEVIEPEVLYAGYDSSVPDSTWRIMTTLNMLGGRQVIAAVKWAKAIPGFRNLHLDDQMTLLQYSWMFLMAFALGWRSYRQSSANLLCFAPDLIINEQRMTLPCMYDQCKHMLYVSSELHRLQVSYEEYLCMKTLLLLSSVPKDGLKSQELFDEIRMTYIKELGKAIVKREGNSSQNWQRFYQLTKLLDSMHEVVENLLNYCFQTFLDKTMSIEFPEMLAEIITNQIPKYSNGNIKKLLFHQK

Glucocorticoid receptor [2] = biological target: T1, Glucocorticoid receptor; experiment: Binding affinity to GR
RPMI-8226 [3] = experiment: Antiproliferative activity against human RPMI8226 cells after 4 days; assay type: functional, cell-based; conditions: RPMI-8226, 96 h
RPMI-8226 [4] = experiment: Antiproliferative activity against human RPMI8226 cells after 4 days relative to Dexamethasone; assay type: functional
Progesterone receptor = biological target: T2, Progesterone receptor (Homo sapiens, UniProt P06401); experiment: Binding affinity to PR
T2 sequence (P06401 whole entry): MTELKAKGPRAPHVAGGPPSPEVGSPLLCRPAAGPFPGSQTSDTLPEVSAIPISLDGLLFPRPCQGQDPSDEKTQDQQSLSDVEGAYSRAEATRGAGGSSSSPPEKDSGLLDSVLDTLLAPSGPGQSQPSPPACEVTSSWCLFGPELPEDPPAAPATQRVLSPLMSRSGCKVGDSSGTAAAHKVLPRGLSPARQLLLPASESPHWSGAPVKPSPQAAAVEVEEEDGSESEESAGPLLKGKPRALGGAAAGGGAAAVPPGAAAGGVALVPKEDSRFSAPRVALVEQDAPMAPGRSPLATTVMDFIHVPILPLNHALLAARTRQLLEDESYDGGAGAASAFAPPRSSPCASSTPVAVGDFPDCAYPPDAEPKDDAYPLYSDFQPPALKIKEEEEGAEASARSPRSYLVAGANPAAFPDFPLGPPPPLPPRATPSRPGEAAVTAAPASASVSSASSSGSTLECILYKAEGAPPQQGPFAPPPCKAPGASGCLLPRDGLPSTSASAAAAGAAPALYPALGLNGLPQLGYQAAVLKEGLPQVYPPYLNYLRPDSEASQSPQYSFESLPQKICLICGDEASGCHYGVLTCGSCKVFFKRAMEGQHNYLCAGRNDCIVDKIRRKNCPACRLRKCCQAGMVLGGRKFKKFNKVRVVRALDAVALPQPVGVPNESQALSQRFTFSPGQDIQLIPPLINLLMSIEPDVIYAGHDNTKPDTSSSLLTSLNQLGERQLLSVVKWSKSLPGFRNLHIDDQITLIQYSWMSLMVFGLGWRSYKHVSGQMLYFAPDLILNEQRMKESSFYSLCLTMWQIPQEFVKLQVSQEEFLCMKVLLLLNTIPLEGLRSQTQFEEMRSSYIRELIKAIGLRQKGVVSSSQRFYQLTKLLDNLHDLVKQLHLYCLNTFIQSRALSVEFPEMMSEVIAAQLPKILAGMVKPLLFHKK
Procedure, shortened: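 Competitive binding assays on PR and MR. Values are means of at least three separate experiments, each with triplicate determinations, ± SEM. A value without SEM comes from a single determination.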

[5] = biological target: T3, Mineralocorticoid receptor (Homo sapiens) (UniProt P08235); experiment: Agonist activity at mineralocorticoid receptor by MR activation assay; assay type: functional
T3 sequence (whole entry): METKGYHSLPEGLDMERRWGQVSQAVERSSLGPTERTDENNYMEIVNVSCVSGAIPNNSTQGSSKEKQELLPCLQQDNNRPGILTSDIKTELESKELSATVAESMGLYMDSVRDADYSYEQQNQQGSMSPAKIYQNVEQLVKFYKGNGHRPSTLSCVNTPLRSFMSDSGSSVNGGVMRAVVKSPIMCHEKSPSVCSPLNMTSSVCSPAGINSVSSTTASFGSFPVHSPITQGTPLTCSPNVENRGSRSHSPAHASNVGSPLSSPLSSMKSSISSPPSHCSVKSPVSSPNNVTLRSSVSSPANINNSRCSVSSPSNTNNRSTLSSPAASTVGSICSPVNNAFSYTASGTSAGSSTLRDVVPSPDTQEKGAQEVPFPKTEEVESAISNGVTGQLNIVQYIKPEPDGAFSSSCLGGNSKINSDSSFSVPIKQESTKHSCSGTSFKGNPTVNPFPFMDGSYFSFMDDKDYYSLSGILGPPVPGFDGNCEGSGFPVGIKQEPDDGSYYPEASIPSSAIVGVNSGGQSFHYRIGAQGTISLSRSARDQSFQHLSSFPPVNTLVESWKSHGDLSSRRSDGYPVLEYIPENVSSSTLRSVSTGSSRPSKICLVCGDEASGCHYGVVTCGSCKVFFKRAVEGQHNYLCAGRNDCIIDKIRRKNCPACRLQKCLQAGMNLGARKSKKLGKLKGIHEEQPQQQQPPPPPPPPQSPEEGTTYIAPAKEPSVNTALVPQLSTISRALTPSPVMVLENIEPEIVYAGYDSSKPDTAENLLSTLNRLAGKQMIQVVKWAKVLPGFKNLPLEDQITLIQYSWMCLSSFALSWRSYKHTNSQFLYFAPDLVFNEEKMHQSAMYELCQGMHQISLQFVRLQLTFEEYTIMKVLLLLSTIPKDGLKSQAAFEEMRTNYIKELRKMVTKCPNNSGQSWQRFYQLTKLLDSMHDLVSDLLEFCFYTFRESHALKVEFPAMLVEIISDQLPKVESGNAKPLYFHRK

RPMI-8226 [6] = experiment: Inhibition of tumor growth in human RPMI8226 cells xenografted nude mouse at 100 mg/kg, po after 4 weeks relative to Dexamethasone; assay type: functional
RPMI-8226 [7] = experiment: Inhibition of tumor growth in human RPMI8226 cells xenografted nude mouse at 10 mg/kg, po after 4 weeks relative to Dexamethasone; assay type: functional
RPMI-8226 [8] = experiment: Inhibition of tumor growth in human RPMI8226 cells xenografted nude mouse at 30 mg/kg, po after 4 weeks relative to Dexamethasone; assay type: functional

SMILES | EC50 (Glucocorticoid receptor [1]) [nM] | Ki (Glucocorticoid receptor [2]) [nM] | IC50 (RPMI-8226 [3]) [nM] | Efficacy (RPMI-8226 [4]) [%] | Ki (Progesterone receptor) [nM] | Activity [5] [%] | Efficacy (RPMI-8226 [6]) [%] | Efficacy (RPMI-8226 [7]) [%] | Efficacy (RPMI-8226 [8]) [%]
COCc1ccsc1/C=C1\Oc2ccc(O)c(OC)c2-c2ccc3c(c21)C(C)=CC(C)(C)N3 | 0.2 | 0.2 | 8.5 | 98 | 190 | 25 |  |  | 
CO/N=C(\C)c1ccsc1/C=C1\Oc2ccc(O)c(OC)c2-c2ccc3c(c21)C(C)=CC(C)(C)N3 | 0.1 | 1.1 | 9.5 | 101 | 38 |  | 95 | 78 | 82
COc1c(O)ccc2c1-c1ccc3c(c1/C(=C/c1sccc1CO)O2)C(C)=CC(C)(C)N3 | 0.2 | 0.7 | 4.9 | 99 | 1400 |  | 97 |  | 80
